# Data reported in ChEMBL document CHEMBL4813982, “Novel pyrazolo[4,3-d]pyrimidine microtubule targeting agents (MTAs): Synthesis, structure-activity relationship, in vitro and in vivo evaluation as antitumor agents” (Bioorg Med Chem Lett, 2021).
# Activity calls are given as the source filed them. No cut-off for these calls is given here.
# Tests used:
# Malme-3M = assay: Growth inhibition of human Malme-3M cells incubated for 48 hrs by sulforhodamine B assay; format: functional
# [1] = Resistance ratio of EC50 for antiproliferative activity against human MCF7 cells expressing TUBB3 to EC50 for antiproliferative activity against human MCF7 cells; format: functional
# Method in brief: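 Resistance ratio: EC50 in MCF-7 cells overexpressing βIII-tubulin divided by EC50 in parental wild-type MCF-7 cells.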
# COLO 205 = assay: Growth inhibition of human COLO 205 cells incubated for 48 hrs by sulforhodamine B assay; format: functional
# SK-OV-3 = assay: Growth inhibition of human SK-OV-3 cells incubated for 48 hrs by sulforhodamine B assay; format: functional
# MCF7 [2] = assay: Potency index, ratio of EC50 of paclitaxel to EC50 of compound for antiproliferative activity against human MCF7 cells expressing TUBB3; format: functional
# OVCAR-3 = assay: Growth inhibition of human OVCAR-3 cells incubated for 48 hrs by sulforhodamine B assay; format: functional
# MCF7 [3] = assay: Antitumor activity against human MCF7 cells expressing TUBB3 xenografted in athymic mouse assessed as reduction in tumor growth at 30 mg/kg administered twice in a week; format: functional, organism-based
# Method in brief: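 βIII-tubulin-overexpressing MCF-7 cells in Matrigel implanted into mammary fat pad #4 of 8-week-old female athymic mice. […] Tumor volumes measured over time and analysed by two-way repeated-measures ANOVA. Body weight change at day 41 analysed by one-way ANOVA. n = 7 control, 8 per treated group.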
# NCI/ADR-RES [4] = assay: Antiproliferative activity against human NCI/ADR-RES cells overexpressing Pgp; format: functional, cell-based
# SK-MEL-28 = assay: Growth inhibition of human SK-MEL-28 cells incubated for 48 hrs by sulforhodamine B assay; format: functional
# MDA-MB-468 = assay: Growth inhibition of human MDA-MB-468 cells incubated for 48 hrs by sulforhodamine B assay; format: functional
# Tubulin (Homo sapiens) = Tubulin (Homo sapiens) (UniProt P68371+Q9H4B7+P0DPH7+P68366+Q13509+Q71U36+P04350+Q3ZCM7+P07437+P68363+Q9BQE3+Q6PEY2+Q13885+Q9BVA1+Q9BUF5); assay: Inhibition of [3H]colchicine binding to tubulin (unknown origin) at 0.5 uM relative to control; format: protein-complex assay
# MCF7 [5] = assay: Antiproliferative activity against human MCF7 cells; format: functional, cell-based
# Hs-578T = assay: Growth inhibition of human HS-578T cells incubated for 48 hrs by sulforhodamine B assay; format: functional
# NCI-H226 = assay: Growth inhibition of human NCI-H226 cells incubated for 48 hrs by sulforhodamine B assay; format: functional
# SK-MEL-2 = assay: Growth inhibition of human SK-MEL-2 cells incubated for 48 hrs by sulforhodamine B assay; format: functional
# HCT-29 = assay: Growth inhibition of […] incubated for 48 hrs by sulforhodamine B assay; format: functional
# ACHN = assay: Growth inhibition of human ACHN cells incubated for 48 hrs by sulforhodamine B assay; format: functional
# HCT-116 = assay: Growth inhibition of human HCT-116 cells incubated for 48 hrs by sulforhodamine B assay; format: functional
# NCI/ADR-RES [6] = assay: Growth inhibition of human NCI/ADR-RES cells incubated for 48 hrs by sulforhodamine B assay; format: functional
# CAKI-1 = assay: Growth inhibition of human CAKI-1 cells incubated for 48 hrs by sulforhodamine B assay; format: functional
# Tubulin = assay: Inhibition of tubulin assembly (unknown origin); format: protein-complex assay, Homo sapiens
# HOP-92 = assay: Growth inhibition of human HOP-92 cells incubated for 48 hrs by sulforhodamine B assay; format: functional
# HL-60(TB) = assay: Growth inhibition of human HL-60(TB) cells incubated for 48 hrs by sulforhodamine B assay; format: functional
# NCI-H460 = assay: Growth inhibition of human NCI-H460 cells incubated for 48 hrs by sulforhodamine B assay; format: functional
# UACC-257 = assay: Growth inhibition of human UACC-257 cells incubated for 48 hrs by sulforhodamine B assay; format: functional
# OVCAR-4 = assay: Growth inhibition of human OVCAR-4 cells incubated for 48 hrs by sulforhodamine B assay; format: functional
# HOP-62 = assay: Growth inhibition of human HOP-62 cells incubated for 48 hrs by sulforhodamine B assay; format: functional
# SK-MEL-5 = assay: Growth inhibition of human SK-MEL-5 cells incubated for 48 hrs by sulforhodamine B assay; format: functional
# U-251 = assay: Growth inhibition of human U-251 cells incubated for 48 hrs by sulforhodamine B assay; format: functional
# MOLT-4 = assay: Growth inhibition of human MOLT-4 cells incubated for 48 hrs by sulforhodamine B assay; format: functional
# DU-145 = assay: Growth inhibition of human DU-145 cells incubated for 48 hrs by sulforhodamine B assay; format: functional
# KM12 = assay: Growth inhibition of human KM12 cells incubated for 48 hrs by sulforhodamine B assay; format: functional
# SNB-19 = assay: Growth inhibition of human SNB-19 cells incubated for 48 hrs by sulforhodamine B assay; format: functional
# A498 = assay: Growth inhibition of human A498 cells incubated for 48 hrs by sulforhodamine B assay; format: functional
# OVCAR-8 = assay: Growth inhibition of human OVCAR-8 cells incubated for 48 hrs by sulforhodamine B assay; format: functional
# MDA-MB-231 = assay: Growth inhibition of human MDA-MB-231 cells incubated for 48 hrs by sulforhodamine B assay; format: functional
# MCF7 [7] = assay: Antiproliferative activity against human MCF7 cells expressing TUBB3; format: functional, cell-based
# UACC-62 = assay: Growth inhibition of human UACC-62 cells incubated for 48 hrs by sulforhodamine B assay; format: functional
# LOX IMVI = assay: Growth inhibition of human LOX IMVI cells incubated for 48 hrs by sulforhodamine B assay; format: functional
# RPMI-8226 = assay: Growth inhibition of human RPMI-8226 cells incubated for 48 hrs by sulforhodamine B assay; format: functional
# UO-31 = assay: Growth inhibition of human UO-31 cells incubated for 48 hrs by sulforhodamine B assay; format: functional
# SF-268 = assay: Growth inhibition of human SF-268 cells incubated for 48 hrs by sulforhodamine B assay; format: functional
# HCT-15 = assay: Growth inhibition of human HCT-15 cells incubated for 48 hrs by sulforhodamine B assay; format: functional
# SR = assay: Growth inhibition of human SR cells incubated for 48 hrs by sulforhodamine B assay; format: functional
# SN12C = assay: Growth inhibition of human SN12C cells incubated for 48 hrs by sulforhodamine B assay; format: functional
# OVCAR-5 = assay: Growth inhibition of human OVCAR-5 cells incubated for 48 hrs by sulforhodamine B assay; format: functional
# M14 = assay: Growth inhibition of human M14 cells incubated for 48 hrs by sulforhodamine B assay; format: functional
# T47D = assay: Growth inhibition of human T47D cells incubated for 48 hrs by sulforhodamine B assay; format: functional
# PC-3 = assay: Growth inhibition of human PC-3 cells incubated for 48 hrs by sulforhodamine B assay; format: functional
# NCI-H522 = assay: Growth inhibition of human NCI-H522 cells incubated for 48 hrs by sulforhodamine B assay; format: functional
# K562 = assay: Growth inhibition of human K562 cells incubated for 48 hrs by sulforhodamine B assay; format: functional
smiles,measurement,setting,value
COc1ccc(N(C)c2nc(Cl)nc3cnn(C)c23)cc1,GI50,Malme-3M,12.1 nM
same,Ratio EC50,[1],1.1
same,GI50,COLO 205,9.78 nM
same,GI50,SK-OV-3,13.9 nM
same,Ratio EC50,MCF7 [2],600
same,GI50,OVCAR-3,6.37 nM
same,TGI,MCF7 [3],Active
same,IC50,NCI/ADR-RES [4],5 nM
same,GI50,SK-MEL-28,17 nM
same,GI50,MDA-MB-468,9.09 nM
same,inhibition,Tubulin (Homo sapiens),68%
same,EC50,MCF7 [5],2 nM
same,GI50,Hs-578T,11.2 nM
same,GI50,NCI-H226,9.49 nM
same,GI50,SK-MEL-2,21 nM
same,GI50,HCT-29,7.6 nM
same,GI50,ACHN,8.4 nM
same,GI50,HCT-116,9.07 nM
same,GI50,NCI/ADR-RES [6],8.24 nM
same,GI50,CAKI-1,15.7 nM
same,IC50,Tubulin,450 nM
same,GI50,HOP-92,16 nM
same,GI50,HL-60(TB),11.2 nM
same,GI50,NCI-H460,4.52 nM
same,GI50,UACC-257,22.7 nM
same,GI50,OVCAR-4,12.9 nM
same,GI50,HOP-62,15.4 nM
same,GI50,SK-MEL-5,14.6 nM
same,GI50,U-251,7.97 nM
same,GI50,MOLT-4,19.9 nM
same,GI50,DU-145,8.89 nM
same,GI50,KM12,10.8 nM
same,GI50,SNB-19,13.9 nM
same,GI50,A498,13.4 nM
same,GI50,OVCAR-8,14.7 nM
same,GI50,MDA-MB-231,14.3 nM
same,EC50,MCF7 [7],3.3 nM
same,GI50,UACC-62,15.9 nM
same,GI50,LOX IMVI,8.53 nM
same,GI50,RPMI-8226,15.3 nM
same,GI50,UO-31,10 nM
same,GI50,SF-268,12.2 nM
same,GI50,HCT-15,5.14 nM
same,GI50,SR,9.64 nM
same,GI50,SN12C,15.8 nM
same,GI50,OVCAR-5,11.8 nM
same,GI50,M14,10.6 nM
same,GI50,T47D,16.4 nM
same,GI50,PC-3,10.7 nM
same,GI50,NCI-H522,14.4 nM
same,GI50,K562,6.46 nM
